Screens: PubChem BioAssay, SRMLSC
H69AR growth 86K: growth inhibitors of human H69AR lung tumor cells | viability, % at 10 µM | 85,000 compounds, 6% hits | H69AR lung tumor viability, ATP luminescence, 72 h; hits give low values | AID 598;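 active = viability at or below 40%; inactive = viability above 40%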;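 note: multidrug resistant small cell line overexpressing MRP-1 efflux transporter; 100% = mean luminescence of untreated control wells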
bCat KO growth: beta-catenin-lacking colon tumor cell growth suppression. viability, % at 10 µM. 140,000 compounds, 1.5% hits. HCT116 beta-catenin knockout viability, CellTiter-Glo, 60 h; hits give low values;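 active = viability at or under a set limit, the compound median less 4 SD, cut at about 6% in these data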;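 note: 0% = Hyamine 1622 control at 20 µM and 100% = untreated cell control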
HUVEC prolif 384: inhibitors of human endothelial cell proliferation. HUVEC proliferation, CellTiter-Glo luminescence, 72 h; hits give low values. viability, % at 10 µM (by protocol). 86,000 compounds, 1.1% hits. AID 648;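 active = viability at or below 30%; inactive = viability above 30%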;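 note: 100% = median luminescence of DMSO-only cell control wells on each plate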
Lung fibro prol: blocks proliferation of human lung fibroblasts; LL 47 human lung fibroblast viability, ATP luminescence; hits give low values; 85,000 compounds, 1.1% hits; viability, % at 10 µM; AID 719;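 active = viability at or below 50% in the single dose screen; inactive = viability above 50%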;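 note: compound exposure lasted 72 h before the ATP readout; 100% = median luminescence of untreated cell-only wells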
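test system = LL 47 human lung fibroblasts | amount = 1,150 fibroblasts seeded per well | medium = 15% FBS in IMEM | times = overnight cell rest, 72 h compound treatment at 37 °C | measured by = CellTiter-Glo luminescence measuring cellular ATP | read-out = viability percentage against median untreated-cell control | benchmarks = cell-only wells, no compound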
HCT116 PTEN-null: PTEN-deleted cell growth suppression. HCT116 PTEN-null viability, CellTiter-Glo, 60 h; hits give low values. viability, % at 10 µM. 140,000 compounds, 1.2% hits;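 active = viability at or below a set limit, 4 SD under the median of all tested compounds, cut at about 3.7% in these data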;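 note: PTEN knockout HCT116 line with beta catenin targeted HCT116 as companion control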
* marks the source's active call; other numbers are inactive results; nt = no result shown; ! = not confirmed by another sample. This excerpt belongs to a sample that is enriched for hits.

SMILES	H69AR growth 86K	bCat KO growth	HUVEC prolif 384	Lung fibro prol	HCT116 PTEN-null
Cc1cc(C)c2oc(-c3ccc(C)c(NC(=S)NC(=O)c4cccs4)c3)nc2c1	nt	3.8*	nt	nt	2.7*
Cc1ccccc1C(=O)Nc1cc(S(=O)(=O)N2CCCCC2)ccc1N1CCN(C)CC1	nt	78	nt	nt	83
FC(F)(F)c1nc(-c2cccs2)ncc1-c1nnnn1-c1ccc(Cl)cc1	nt	31	nt	nt	30
N/C(Cc1ccc([N+](=O)[O-])cc1)=N\OC(=O)c1ccc(Br)cc1	nt	97	nt	nt	87
COc1nnc(-c2ccc(N3CCCCC3)c(NC(=O)C3CCCCC3)c2)c2ccccc12	8.7*	11	66	98	12
COc1ccccc1-c1nc(-c2ccccn2)no1	40*	43	60	53	38
Nc1cc(-c2ccc(Cl)cc2)nn1S(=O)(=O)c1ccc(Cl)cc1	43	87	64	88	88
CCOc1c(Br)cc(C2NS(=O)(=O)N=C3CCCCCN32)cc1OC (stereo not drawn)	34*	29	94	85	38
Cc1ccc(-c2cc(-c3ccc(Cl)cc3)c(C#N)c(N)n2)o1	7.1*	44	58	71	55
O=C(Nc1ccc([N+](=O)[O-])cc1)C1CC1(c1ccccc1)c1ccccc1 (stereo not drawn)	nt	73	nt	nt	66
CC(=O)c1c(C(C)=O)c(C)n(-c2ccc(C)c(NC(=O)c3ccccc3Cl)c2)c1C	nt	91	nt	nt	98
CCCOC(=O)CSC1=C(C#N)C(c2ccc3c(c2)OCO3)CC(=O)N1 (stereo not drawn)	23*	49	69	93	47
O=C(C/C=N/OCc1c(Cl)cccc1Cl)c1ccc(Cl)cc1	nt	86	nt	nt	97
CCn1c(SC(C)C(=O)O)nc2sc3c(c2c1=O)CCC3 (stereo not drawn)	78	94	97	106	98
Cn1c(=O)[nH]c(=O)c2c1nc1n2CCCN1CCc1ccccc1	86	88	92	95	98
COc1ccc(CCNc2nnc(Sc3nnnn3-c3ccccc3)s2)cc1OC	29*	14	42	56	22
O=C(CSc1ccccc1)N(c1ccc(Br)cc1)c1nccs1	nt	83	nt	nt	72
CC(=O)n1cc(-c2ccncc2)c2ccccc21	68	86	25*	86	72
COc1ccc(OC)c(N(CC(=O)Nc2cccnc2)S(=O)(=O)c2ccc(C)cc2)c1	18*	49	50	59	33
CCN(c1ccccc1)S(=O)(=O)c1cc(C(=O)Nc2ccc(F)c(F)c2)ccc1F	nt	4.5*	nt	nt	3.4*
Cc1cc(=O)[nH]c(SCC(=O)O)c1C#N	90	109	101	102	104
Cc1ccn(C(=O)c2cc3c(C)nn(-c4ccccc4)c3s2)n1	81	82	53	110	81
COc1ccc(C(=O)Nc2nc3ccccc3[nH]2)cc1OC	67	92	101	107	98
CCn1c2ccc(OC)cc2c2nc3ccccc3nc21	44	62	77	87	73
Cc1c(Cl)cccc1Nc1nc(N)nc(CSc2nc3ccccc3s2)n1	nt	46	nt	nt	62
SMILES	H69AR growth 86K	bCat KO growth	HUVEC prolif 384	Lung fibro prol	HCT116 PTEN-null
CC(C)c1ccc(N=c2c([N+](=O)[O-])nn(-c3ccc4c(c3)OCCO4)n2O)cc1	nt	88	nt	nt	87
COc1ccccc1-n1cnc2cc(NCc3cccs3)ccc21	27*	18	41	46*	15
O=C(c1ccco1)N1CCN(c2ccccc2F)CC1	103	101	98	109	99
O=c1c2cnn(-c3ccccc3)c2nc(-c2cccs2)n1-c1cccc(Cl)c1	nt	109	nt	nt	92
C=CCNc1nc(N)c(C(=O)c2ccc3c(c2)OCO3)s1	29*	78	102	95	68
Cc1cccc(N(C)c2cc(C)nc3nc(C)nn23)c1	23*	72	102	95	76
Cc1ccc(C2=C/C(=C/c3cccnc3)C(=O)O2)c(C)c1	nt	95	nt	nt	90
CC(=O)c1cccc(NC(=O)Nc2ccc3c(c2)N(C)C(=O)CS3)c1	24*	88	34	93	92
Oc1c(C(c2ccccc2)N2CCc3ccccc3C2)sc2ncnn12 (stereo not drawn)	84	81	88	98	96
COc1ccccc1NC(=O)CN1CCN(CC(=O)Nc2ccc3c(c2)OCO3)CC1	9.8*	87	94	103	81
C=CCn1c(C)cc(C(=O)CSc2nnc3c(Cl)cc(Cl)cn23)c1C	68	98	98	101	101
Cc1c(CN(C)C(=O)c2sc3cc(Cl)ccc3c2Cl)cnn1C	77	15	21*	100	24
CCN(c1ccccc1)S(=O)(=O)c1ccc(Cl)c(NC(=O)CSc2n[nH]c(N)n2)c1	nt	93	nt	nt	96
N=C1C(c2nc3ccccc3s2)=C(O)CN1Cc1ccccc1	17*	31	46	52	31
CN(C)CCCN1c2ccccc2Sc2ccc(Cl)cc21	20*	1.8*!	50	44*	2.7*!
C/C(=N/O)c1ccc2c(c1)OCCOCCOc1cc(/C(C)=N/O)ccc1OCCOCCO2	nt	56	nt	nt	60
Cc1ccc2cccc(NC(=S)NC(=O)c3ccn(C)n3)c2n1	63	54	82	88	58
O=C(NC(NC(=S)Nc1c(Cl)cc(Cl)cc1Cl)C(Cl)(Cl)Cl)OCc1ccccc1 (stereo not drawn)	nt	5.9*	nt	nt	5
COc1cc(C(=O)Nc2ccc(S(=O)(=O)N(C)c3ccccc3)cc2)cc(OC)c1OC	nt	81	nt	nt	85
CC(=O)c1ccccc1OCC(O)CN1CCN(C(c2ccccc2)c2ccccc2)CC1 (stereo not drawn)	9.8*	38	69	77	37
COc1ccc(S(=O)(=O)Nc2cc3c4c(oc3c3ccccc23)CC(C)(C)CC4=O)cc1	15*	39	69	100	23
Cc1nc(NC(=O)CSc2nc3cccnc3n2Cc2ccccc2)sc1C	18*	76	33	51	89
Clc1ccc2nc(C3CCN(Cc4nnnn4C4CCCCC4)CC3)[nH]c2c1	15*	27	68	64	30
O=C(CSc1ccc2c(c1)OCCO2)NC(=O)Cc1ccccc1	nt	90	nt	nt	86
O=C(Nc1ccc(F)cc1)Nc1nnc(-c2ccncc2)s1	nt	32	nt	nt	20
O=C(CC(Nc1ccc(F)cc1)C(=O)OCC(=O)c1cccs1)c1ccccc1 (stereo not drawn)	nt	83	nt	nt	75
CCOc1ccccc1NC(=O)CN(c1ccc(OC)cc1)S(=O)(=O)c1c(C)noc1C	88	18	47	47*	13
COc1ccc(C(=O)OC(C)C(=O)Nc2cc(C(F)(F)F)ccc2Cl)c(OC)c1OC (stereo not drawn)	nt	74	nt	nt	73
CC(C)OC(=O)c1c(NC(=O)CCn2nnc3ccccc32)sc2c1CCCC2	93	90	99	nt	99
O=C(Nc1ccc2c(c1)OCCO2)c1ccc(Cl)c([N+](=O)[O-])c1	nt	51	nt	nt	66
